Assay outcomes (PubChem BioAssay)
MPTP inh = inhibitors of mitochondrial permeability transition pore; inhibition, % at 10 µM; actives 1.4% (n = 360,000); isolated mouse mitochondria, Ca2+ swelling absorbance, 30 min; AID 602449;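 active means inhibition of 50% or more, scaled per plate between neutral and stimulator controls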
EBI2 antag = antagonists of human EBI2 receptor | EBI2 beta-arrestin recruitment, luminescence, 7a,25-OHC stimulated | inhibition, % at 5 µM | actives 0.81% (n = 360,000) | AID 651636; in the data active means inhibition above about 38%;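 further: enzyme fragment complementation signal reports receptor beta-arrestin coupling in cells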
Target sequence (P32249 whole entry, looked up, the tested form may be a part): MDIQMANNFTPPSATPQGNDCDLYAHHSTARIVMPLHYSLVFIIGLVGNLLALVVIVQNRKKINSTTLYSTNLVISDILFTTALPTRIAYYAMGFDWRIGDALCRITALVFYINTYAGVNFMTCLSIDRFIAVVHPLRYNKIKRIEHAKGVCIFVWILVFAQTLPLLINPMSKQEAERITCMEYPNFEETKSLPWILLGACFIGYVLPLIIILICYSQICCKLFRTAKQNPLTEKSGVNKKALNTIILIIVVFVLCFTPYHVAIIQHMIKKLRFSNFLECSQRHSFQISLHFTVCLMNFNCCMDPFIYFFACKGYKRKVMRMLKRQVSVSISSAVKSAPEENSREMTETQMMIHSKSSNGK
NR3A LBD binder = modulates the human NR3A ligand-binding domain | NR3A LBD differential scanning fluorimetry, Tm shift; 0% = protein alone, 100% = glycine-bound protein | Tm shift relative to glycine control, % at 25 µM | actives 2.5% (n = 340,000);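 active means melting temperature shift of at least 10% of the positive control shift, at one fixed dose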
SENP1 inh = SENP1 (human) catalytic domain inhibition; actives 0.21% (n = 360,000); AID 624204; inhibition, % at 10 µM; recombinant SENP1 catalytic domain, CyPet-SUMO1-YPet FRET cleavage; Q9P0U3;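 active means inhibition at least 30% at 10 µM, raw YFP signal under a set limit, fluorescence ratio 0.5 to 1.5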
Target sequence (Q9P0U3 419-644 limits assumed): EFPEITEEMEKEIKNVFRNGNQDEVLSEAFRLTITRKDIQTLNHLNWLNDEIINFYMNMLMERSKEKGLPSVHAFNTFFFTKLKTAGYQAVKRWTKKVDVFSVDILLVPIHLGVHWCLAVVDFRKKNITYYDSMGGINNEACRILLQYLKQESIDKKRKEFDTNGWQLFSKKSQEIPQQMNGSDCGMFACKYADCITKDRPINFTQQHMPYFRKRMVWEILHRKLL
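Compound: 10 µM single point, 0.5% DMSO; Test system: hSENP1 catalytic domain, recombinant; Timing: 50 min reaction at room temperature; Technique: FRET, CFP and YFP emission; Control set: no-enzyme wells low, DMSO-plus-enzyme wells high control.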
Each line names hits and unclear results; the compound was inactive in the other large screens; ! = not active in a repeat. Rows were chosen to be rich in hits. Some 4.4% of all compounds tested hit in one or more screens of this group.

Cc1cccc(/C=C2/Sc3ccc(C(=O)NCCN4CCCC4)cc3NC2=O)c1	none
Cc1ccc(NC(=O)Nc2nc(-c3ccc(C)s3)cs2)cc1	NR3A LBD binder 24
CC(C)=CCc1c2c(c3occ(-c4ccc(O)cc4)c(=O)c3c1O)C=CC(C)(C)O2	NR3A LBD binder 25
Cc1ccc(NC(=O)C2CCN(S(=O)(=O)c3c(C)n[nH]c3C)CC2)c(C)c1	none
CCN(C(=O)c1cc2c(=O)[nH]c3ccc(C)cc3c2s1)c1ccc(OC)cc1	none
O=c1c(Cl)c(N/N=C/c2ccc(Cl)cc2)cnn1-c1ccccc1	NR3A LBD binder 16
CCOc1ccc2c(c1)C(NC(C)=O)C(=O)N2CCN1CCOCC1 (stereo unspecified)	none
CC1CCc2c(sc3ncnc(NCc4cccnc4)c23)C1 (stereo unspecified)	none
Cc1c(NC(=O)c2ccc(NS(=O)(=O)c3ccc(F)c(F)c3)cc2)c(=O)n(-c2ccccc2)n1C	none
COc1cccc(CN(CC2CCCO2)C(=O)c2cc3ccccc3oc2=O)c1 (stereo unspecified)	none
Cc1ccc(NC(=O)C(OC(=O)c2ccccc2Cl)c2ccccc2)cc1Cl (stereo unspecified)	NR3A LBD binder 19
COc1ccc(NS(=O)(=O)c2ccc(OC)c(NC(=O)CCC3CCCC3)c2)cc1	NR3A LBD binder 32
Cc1nc2ccc(S(=O)(=O)CCC(=O)NCc3ccc(Cl)cc3)cc2s1	none (no result: NR3A LBD binder)
COc1nc(Cl)cn(-c2ccc(C)cc2)c1=O	none
COc1ccc(NC(=O)c2cc3ccccc3oc2=O)c(OC)c1	none
N#CN(Cc1ccccc1)Cc1ccccc1	none
C[C@@H]1CNC(=O)c2c(C(=O)N[C@@H](Cc3c[nH]c4ccccc34)C(=O)OC(C)(C)C)ncn21	none (no result: NR3A LBD binder)
O=C(Nn1c(SCc2cccc([N+](=O)[O-])c2)nc2ccccc2c1=O)c1ccccc1	none
COC(=O)c1ccc(NC(=O)NC2CCCCC2)cc1	none
Cc1ccc2c(c1)N(Cc1ccccc1)C(=O)C(C)S2 (stereo unspecified)	none (no result: NR3A LBD binder)
CN=C1S/C(=C/c2cn(CC(=O)OC)c3ccccc23)C(=O)N1C	NR3A LBD binder 12
Cc1ccc(C(=O)/C=C/Nc2cccc(O)c2)cc1	NR3A LBD binder 10.3
CCC(=O)Nc1cccc(NC(=O)c2ccccc2Cl)c1	none
O=C(Nc1cccc(C(=O)Nc2ccc(Br)cc2)c1)c1ccccc1	NR3A LBD binder 27
O=C(COC(=O)CCCSc1nc2ccccc2[nH]1)Nc1ccc(Cl)cc1	NR3A LBD binder 16
CCCCOc1ccc(-c2cc(C(=O)NNC(=S)NCC)c3ccccc3n2)cc1	NR3A LBD binder 17
CCOC(=O)Cc1csc(NC(=O)c2ccc(NC(C)=O)cc2)n1	none
CN(C)S(=O)(=O)c1cccc(NC(=O)COC(=O)c2cn(-c3ccccc3)nc2-c2ccccc2)c1	NR3A LBD binder 14
O=C(Nc1ccc(F)cc1)c1ccccc1	NR3A LBD binder 16
Cc1cc(C(=O)OC(C(=O)Nc2ccc(C)c(Cl)c2)c2ccccc2)c(C)o1 (stereo unspecified)	NR3A LBD binder 26
Cc1nnn(-c2nonc2N)c1C(=O)N/N=C/c1ccccc1O	NR3A LBD binder 29.9
c1ccc(CNc2nc(-c3ccccc3)nc3ccccc23)cc1	NR3A LBD binder 10
Nc1cc([N+](=O)[O-])cc2oc(-c3ccccc3)cc12	SENP1 inh 34
COc1ccc(-c2csc(NC(=O)CN3C(=O)CCC3=O)n2)c(OC)c1	NR3A LBD binder 17.9
C/C(=N\Nc1nc(N)cc(Cl)n1)c1ccc(Cl)c(Cl)c1	NR3A LBD binder 18
O=C(CSc1nnc(NC(=O)C2CCC2)s1)Nc1ccccc1	none
CCCCCCCC[n+]1cccc2c3ccccc3ccc21	none
O=C(Nc1ccc(O)cc1)/C(=C\C=C\c1ccccc1)NC(=O)c1ccccc1	NR3A LBD binder 27
N#C/C(=N\O)c1nc2ccccc2s1	none
CN1C(C(=O)NCc2ccco2)CC2Cn3c(nc4cc5ccccc5cc43)C21 (stereo unspecified)	NR3A LBD binder 10
Cc1c(C#N)c(N)nc2c3c(sc12)NC(=O)CC3c1ccc(Cl)cc1 (stereo unspecified)	NR3A LBD binder 14
Nc1nc(=S)[nH]c2c1C1(CCCCC1)Cc1ccccc1-2	NR3A LBD binder 13
COc1cc(/C=C2\SC(=N)N(c3ccc4c(c3)OCO4)C2=O)cc(OC)c1O	NR3A LBD binder 11
CCN(CC)c1ccc(C=C2C(=O)OC3(CCCCC3)OC2=O)cc1	NR3A LBD binder 18
COc1ccc(/C=N/NC(=S)N[C@H]2CC3CCC2C3)cc1 (stereo partly specified)	NR3A LBD binder 26
O=C1Nc2cc(C(=O)NCCCN3CCCC3)ccc2S/C1=C/c1cccc(Cl)c1	none (no result: NR3A LBD binder)
Oc1ccccc1-c1nc(NC2CCCC2)c2ccccc2n1	NR3A LBD binder 19
CCCCNS(=O)(=O)c1ccc2nc(-c3cccnc3)cc(C(=O)NCC(OC)OC)c2c1	none
Cc1ccc(C(=O)NCCN2CCN(C(=O)c3ccc(C)c(C)c3)CC2)cc1C	none
CCCCCCc1cc2cc(-c3nnc(-c4cc(OC)c(OC)c(OC)c4)o3)c(=O)oc2cc1O	none (no result: MPTP inh, EBI2 antag, SENP1 inh)
Cc1cc(N2CCCC2=O)cc(C)c1S(=O)(=O)NCCOc1ccccc1	none
CCOC(=O)C1=C(O)/C(=C/c2ccc(OCC(=O)O)c(OCC)c2)SC1=Nc1ccc(OC)cc1	none
O=C(Nc1ccc(NC(=O)c2cccs2)cc1)c1ccc2c(c1)OCCO2	NR3A LBD binder 29
O=C(O)c1ccc(/C=C2\SC(=S)N(NC(=O)c3ccccc3[N+](=O)[O-])C2=O)cc1	none
C=CCN(Cc1nc(-c2ccccc2)no1)C(=O)c1ccc2c(c1)OCO2	none
COc1cc(/C=C2\SC(=S)N(Nc3ncc(C(F)(F)F)cc3Cl)C2=O)ccc1O	NR3A LBD binder 14
O=[N+]([O-])c1ccc(SCCc2ccncc2)cc1	NR3A LBD binder 11!
Cc1ccc(C)c(N2CCN(c3nnnn3-c3ccccc3)CC2)c1	none
Cn1c(N/N=C/c2cccs2)cc(=O)n(C)c1=O	none
Cn1c(=O)[nH]c(=O)c2c1nc([N+](=O)[O-])n2Cc1ccccc1	none
C[C@H](CO)N1C[C@H](C)[C@@H](CN(C)Cc2ccncc2)Oc2ncc(Br)cc2C1=O	none (no result: NR3A LBD binder)
N#C/C(=C/c1ccc(N2CCCCC2)cc1)c1cccc(F)c1	NR3A LBD binder 12
C/C(=N\Nc1ccc([N+](=O)[O-])cc1)c1cccc(N)c1	NR3A LBD binder 29
CC(=O)Oc1cccc(/C=C2\Sc3ccccc3C2=O)c1	NR3A LBD binder 17
COc1ccc(C2=Nc3ccccc3N(C(=O)c3ccc(C(F)(F)F)cc3)C2C(=O)Nc2c(C)cccc2C)cc1 (stereo unspecified)	none (no result: NR3A LBD binder)
CC(C)c1ccc2c(c1)[C@H]1OCC[C@H]1[C@@H](c1cccs1)N2	none
CCOC(=O)c1c(N)sc(C(=O)OC)c1C	none
CC1=NN(c2ccccc2)C(=O)/C1=C\C=C1/N(C)c2ccccc2C1(C)C	SENP1 inh 48
